Measurements published in ChEMBL document CHEMBL1139314, “Discovery and structure-activity relationships of 4-aminoquinazoline derivatives, a novel class of opioid receptor like-1 (ORL1) antagonists” (Bioorg Med Chem, 2009).
Activity calls are given as the source filed them. The calls are words filed in the database; no cut-off is given here.

Experiments:
[1] = tested on: CHO-K1; experiment: Antagonist activity at human ORL1 receptor expressed in CHO-K1 cells assessed as inhibition of forskolin-stimulated cAMP accumulation; assay type: functional, cell-based
In short: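 CHO-K1 cells stably expressing human ORL1 were preincubated 5 min at 37 °C, 5% CO2, in Krebs-Henseleit solution (pH 7.4) with 0.5 mM IBMX. Forskolin (3 μM final) and test compound (1–1000 nM) were then added with or without nociceptin and incubated 10 min at 37 °C. Cells were lysed, and intracellular cAMP was measured by enzyme immunoassay the same day.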

[2] = target: Kappa-type opioid receptor (Rattus norvegicus, UniProt P34975); experiment: Displacement of [3H]diprenorphine from rat kappa opioid receptor expressed in CHO-K1 cells; assay type: cell-based
In short: (§1)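 Competition binding used membranes from stably transfected CHO-K1 cells. The radioligand was leucyl-[3H]nociceptin for ORL1 and [3H]diprenorphine for mu, delta and kappa. Nonspecific binding was defined with unlabeled nociceptin (ORL1), naloxone (mu), naltrindole (delta) or naloxone benzoylhydrazone (kappa). Incubation was 1 h at 25 °C in 50 mM Tris-HCl pH 7.8 with 5 mM MgCl2, 1 mM EGTA and 0.1% BSA. Samples were filtered on PEI-soaked GF/B filters and counted. Ki was derived by Cheng–Prusoff.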

[3] = target: Mu-type opioid receptor (Homo sapiens, UniProt P35372); experiment: Displacement of [3H]diprenorphine from human mu opioid receptor expressed in CHO-K1 cells; assay type: cell-based; in short: as §1
[4] = target: Delta-type opioid receptor (Rattus norvegicus, UniProt P33533); experiment: Displacement of [3H]diprenorphine from rat delta opioid receptor expressed in CHO-K1 cells; assay type: cell-based; in short: as §1
[5] = Displacement of [3H]nociceptin from human ORL1 receptor expressed in CHO-K1 cells; assay type: cell-based; in short: as §1
[6] = Antagonist activity at human ORL1 receptor expressed in CHO-K1 cells assessed as inhibition of cAMP accumulation
[7] = target: Mu-type opioid receptor (Rattus norvegicus, UniProt P33535); experiment: Displacement of [3H]diprenorphine from rat mu opioid receptor expressed in CHO-K1 cells; assay type: cell-based; in short: as §1
[8] = Selectivity ratio of Ki for rat mu opioid receptor to Ki for human ORL1 receptor
In short: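 Membranes came from CHO-K1 cells expressing rat mu opioid receptor ([3H]diprenorphine; naloxone defines nonspecific binding) or human ORL1 ([3H]nociceptin; unlabeled nociceptin). Ki values were calculated by Cheng–Prusoff.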

Kappa-type opioid receptor, sequence (P34975 whole entry): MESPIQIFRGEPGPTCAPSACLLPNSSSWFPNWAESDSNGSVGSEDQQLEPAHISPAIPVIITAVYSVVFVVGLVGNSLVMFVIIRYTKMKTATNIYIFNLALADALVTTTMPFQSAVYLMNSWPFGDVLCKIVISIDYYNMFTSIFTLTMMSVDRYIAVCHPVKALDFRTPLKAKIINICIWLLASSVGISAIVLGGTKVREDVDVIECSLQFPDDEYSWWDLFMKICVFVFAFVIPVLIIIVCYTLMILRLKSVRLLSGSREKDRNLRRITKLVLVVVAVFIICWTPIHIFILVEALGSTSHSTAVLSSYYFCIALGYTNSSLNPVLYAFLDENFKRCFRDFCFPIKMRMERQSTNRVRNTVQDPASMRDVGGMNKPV
Mu-type opioid receptor (Rattus norvegicus, UniProt P33535), sequence (P33535 whole entry): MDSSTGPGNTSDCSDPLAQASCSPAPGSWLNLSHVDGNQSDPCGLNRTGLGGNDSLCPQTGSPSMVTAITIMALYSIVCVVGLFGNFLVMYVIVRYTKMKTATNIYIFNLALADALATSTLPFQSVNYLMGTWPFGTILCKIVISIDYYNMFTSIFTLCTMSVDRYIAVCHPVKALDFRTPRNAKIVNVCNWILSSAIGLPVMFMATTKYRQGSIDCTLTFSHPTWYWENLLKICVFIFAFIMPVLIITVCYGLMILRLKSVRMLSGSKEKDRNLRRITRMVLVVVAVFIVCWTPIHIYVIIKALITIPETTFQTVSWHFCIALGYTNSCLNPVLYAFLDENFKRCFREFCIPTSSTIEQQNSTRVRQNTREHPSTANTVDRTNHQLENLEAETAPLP
Delta-type opioid receptor, sequence (P33533 whole entry): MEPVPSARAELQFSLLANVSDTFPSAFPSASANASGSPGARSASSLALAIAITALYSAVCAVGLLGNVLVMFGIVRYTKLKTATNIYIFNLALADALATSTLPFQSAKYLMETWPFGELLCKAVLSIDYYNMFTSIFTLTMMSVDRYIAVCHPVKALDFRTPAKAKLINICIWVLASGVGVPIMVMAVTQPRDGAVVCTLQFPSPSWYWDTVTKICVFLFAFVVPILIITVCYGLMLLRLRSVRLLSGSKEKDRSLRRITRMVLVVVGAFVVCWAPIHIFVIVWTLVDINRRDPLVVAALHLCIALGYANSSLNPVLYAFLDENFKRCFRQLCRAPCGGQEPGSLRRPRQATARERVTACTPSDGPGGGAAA
Mu-type opioid receptor (Homo sapiens, UniProt P35372), sequence (P35372 whole entry): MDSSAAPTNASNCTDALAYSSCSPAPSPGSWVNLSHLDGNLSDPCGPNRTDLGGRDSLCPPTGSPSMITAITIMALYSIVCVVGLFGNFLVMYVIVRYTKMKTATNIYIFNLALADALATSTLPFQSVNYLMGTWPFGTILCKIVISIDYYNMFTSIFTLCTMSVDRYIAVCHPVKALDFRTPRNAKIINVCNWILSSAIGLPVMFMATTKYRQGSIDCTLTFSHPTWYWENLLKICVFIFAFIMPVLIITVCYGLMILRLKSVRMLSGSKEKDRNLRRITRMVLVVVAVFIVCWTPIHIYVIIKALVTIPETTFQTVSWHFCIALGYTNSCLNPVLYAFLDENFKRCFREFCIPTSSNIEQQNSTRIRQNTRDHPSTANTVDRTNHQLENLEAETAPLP

Ki [2] [nM] | Ki [3] [nM] | Ki [4] [nM] | IC50 [6] [nM] | Ki [7] [nM] | Ratio Ki [8] | SMILES | Activity [1] | Ki [5] [nM]
2400 | 330 | 3600 | 17 | – | – | Cc1ccc2nc(NC(=O)c3ccc(Cl)cc3)nc(N[C@@H]3CCCC[C@@H]3NC(=N)N)c2c1 (single isomer, unassigned) | inactive | 1.4
– | – | – | – | 220 | 5.11 | Cc1ccc2nc(/C=C/c3ccc(Cl)cc3)nc(N[C@H]3CCCC[C@H]3NC(=N)N)c2c1 (racemic) | – | 43
– | – | – | – | 250 | 1.29 | Cc1ccc2nc(/C=C/c3ccc(Cl)cc3)nc(NCCCCN)c2c1 | – | 194
– | – | – | – | 300 | 3.37 | Cc1ccc2nc(/C=C/c3ccc(Cl)cc3)nc(NCCCCCCNC(=N)N)c2c1 | – | 89
– | – | – | – | 150 | 0.75 | Cc1ccc2nc(/C=C/c3ccc(Cl)cc3)nc(N[C@H]3CCCC[C@H]3N)c2c1 (racemic) | – | 200
– | – | – | – | 180 | 0.47 | NCCCCCCNc1nc(/C=C/c2ccc(Cl)cc2)nc2ccccc12 | – | 383
– | – | – | – | 180 | 0.33 | Cc1ccc2nc(/C=C/c3ccc(Cl)cc3)nc(N[C@H]3CCCC[C@@H]3N)c2c1 (racemic) | – | 538
– | – | – | – | 930 | 1.42 | Cc1cccc2c(NCCCCCCN)nc(/C=C/c3ccc(Cl)cc3)nc12 | – | 653
– | – | – | – | 200 | 0.48 | Cc1ccc2c(NCCCCCCN)nc(/C=C/c3ccc(Cl)cc3)nc2c1 | – | 420
1200 | 310 | 4000 | – | – | – | Cc1ccc2nc(NC(=O)c3ccc(Cl)cc3)nc(NC3CCCCC3NC(=N)N)c2c1 (racemic) | – | 2.1
– | – | – | – | 60 | 0.39 | Cc1ccc2nc(/C=C/c3ccc(Cl)cc3)nc(N[C@H]3CC[C@@H](NC(=N)N)CC3)c2c1 | – | 152
– | – | – | – | 300 | 0.37 | Cc1ccc2nc(/C=C/c3ccc(Cl)cc3)nc(N[C@H]3CC[C@H](N)CC3)c2c1 | – | 795
– | – | – | – | 120 | 0.51 | Cc1ccc2nc(/C=C/c3ccc(Cl)cc3)nc(NCCCCCCN)c2c1 | – | 232
– | – | – | – | 240 | 0.25 | Cc1ccc2nc(/C=C/c3ccc(Cl)cc3)nc(NCCN)c2c1 | – | 972
– | – | – | – | 410 | 2.53 | Cc1ccc2nc(/C=C/c3ccc(Cl)cc3)nc(N[C@H]3CC[C@@H](N)CC3)c2c1 | – | 162
– | – | – | – | 380 | 1.29 | NCCCCCCNc1nc(/C=C/c2ccc(Cl)cc2)nc2ccc(Cl)cc12 | – | 294
– | – | – | – | 410 | 3.08 | NCCCCCCNc1nc(/C=C/c2ccc(Cl)cc2)nc2cc3ccccc3cc12 | – | 133
– | – | – | – | 170 | 0.21 | Cc1cccc2nc(/C=C/c3ccc(Cl)cc3)nc(NCCCCCCN)c12 | – | 808
510 | 270 | 4300 | – | – | – | Cc1ccc2nc(NC(=O)c3ccc(Cl)cc3)nc(N[C@H]3CCCC[C@H]3NC(=N)N)c2c1 (single isomer, unassigned) | – | 140
– | – | – | – | 380 | 1.3 | CC(C)(C)c1ccc2nc(/C=C/c3ccc(Cl)cc3)nc(NCCCCCCN)c2c1 | – | 292
– | – | – | – | 2300 | 14.4 | Cc1ccc2nc(/C=C/c3ccc(Cl)cc3)nc(NCCCCNC(=N)N)c2c1 | – | 160
